Measurements: ChEMBL document CHEMBL3588752, “Synthesis and in Vitro Anticancer Activity of the First Class of Dual Inhibitors of REV-ERBβ and Autophagy” (J Med Chem, 2015)
pIC50: −log10 of the molar value. Activity calls are given as the source filed them. No cut-off for these calls is given here.

Tests used:
BT-474 [1] = experiment: Cytotoxicity against human BT474 cells assessed as reduction in cell number incubated for 72 hrs; format: functional, cell-based; conditions: BT-474, 72 h
Outline: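 Cells seeded at 2000/well and left overnight, then exposed 72 h to seven 3-fold serial dilutions from 100 µM. Cell number read by CyQUANT DNA dye (independent of metabolism), relative to vehicle as 100%. BT-474 grown in high-glucose DMEM, 4 mM L-glutamine, 10% FBS, 0.25 mM pyruvate.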

HMEC = experiment: Cytotoxicity against HMEC cells assessed as reduction in cell number incubated for 72 hrs; format: cell-based; conditions: Homo sapiens
BT-474 [2] = experiment: Inhibition of autophagy in human BT474 cells assessed as increase in LC3-II protein levels at 10 uM by immunoblot method; format: functional, cell-based
Outline: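 BT-474 exposed 4 h at 10 µM. Protein extracted in RIPA buffer and immunoblotted for LC3B and GAPDH in TBS-T with 5% BSA. HRP secondary at 1:20000, ECL detection. Band densitometry reported as LC3B/GAPDH ratio.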

[3] = Toxicity against human BT474 cells assessed as reduction in cell number at 10 uM incubated for 16 hrs; format: cell-based; conditions: bt-474, 16 h
BT-474 [4] = experiment: Lysosomotropic activity in human BT474 cells assessed as […] incubated for 24 hrs by lysosomotropy assay; format: functional, cell-based; conditions: BT-474, 24 h
Outline: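 Seeded at 2000 cells/well overnight, then treated. Lysosomal staining (LysoTracker fluorescence) measured 24 h post-treatment. IC50 from concentration–response plots, mean ± SEM, N ≥ 6.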

[5] = molecular target: T1, Nuclear receptor subfamily 1 group D member 2 (Homo sapiens) (UniProt Q14995); experiment: (§1) Inhibition of REV-ERBbeta (unknown origin) expressed in HEK293 cells incubated for 24 hrs assessed as inhibition of receptor-mediated transcriptional repression by REV-ERB luciferase reporter assay; format: cell-based
T1 sequence (whole entry): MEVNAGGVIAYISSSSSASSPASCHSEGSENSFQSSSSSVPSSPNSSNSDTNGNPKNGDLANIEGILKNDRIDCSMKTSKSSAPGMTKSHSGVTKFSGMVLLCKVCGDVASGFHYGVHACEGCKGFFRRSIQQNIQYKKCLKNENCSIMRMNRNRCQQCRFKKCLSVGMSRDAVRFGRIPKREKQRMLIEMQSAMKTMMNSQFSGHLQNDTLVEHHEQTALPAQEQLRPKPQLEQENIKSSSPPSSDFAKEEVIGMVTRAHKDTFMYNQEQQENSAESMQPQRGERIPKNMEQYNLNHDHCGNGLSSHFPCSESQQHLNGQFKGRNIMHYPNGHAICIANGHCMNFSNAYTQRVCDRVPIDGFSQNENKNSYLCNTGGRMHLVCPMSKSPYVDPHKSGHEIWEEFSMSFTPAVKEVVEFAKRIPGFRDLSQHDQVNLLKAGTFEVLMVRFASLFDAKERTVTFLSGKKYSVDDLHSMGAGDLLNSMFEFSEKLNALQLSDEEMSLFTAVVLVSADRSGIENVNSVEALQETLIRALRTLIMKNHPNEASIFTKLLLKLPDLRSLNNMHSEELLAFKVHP
Outline: (§2)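 HEK-293 co-transfected with a REV-ERBβ expression plasmid and a reporter with two REV-ERB response elements driving Cypridina luciferase. Compounds added the next day; luciferase activity read after 24 h. IC50 from concentration–response plots, mean ± SEM, N ≥ 6.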

[6] = molecular target: T1, Nuclear receptor subfamily 1 group D member 2 (Homo sapiens); experiment: Inhibition of REV-ERBbeta in human BT474 cells assessed as increase in BMAL1 expression at 10 uM incubated for 16 hrs by immunoblot method; conditions: BT-474
[7] = molecular target: T2, Nuclear receptor subfamily 1 group D member 2 (Homo sapiens, UniProt Q14995); experiment: as §1; format: cell-based; outline: as §2
T2 sequence (Q14995 whole entry): T1 sequence (whole entry)

LNCaP [8] = experiment: Potency index, ratio of IC50 for chloroquine to IC50 for test compound against human LNCAP cells assessed as reduction in cell number incubated for 72 hrs; format: functional
Outline: (§3)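 HepG2 was grown in high-glucose DMEM with 4 mM L-glutamine, 10% FBS and 0.5 mM pyruvate; LNCaP in RPMI-1640 with 4 mM L-glutamine and 10% FBS. Cells were seeded at 2000/well, left overnight, then given seven 3-fold dilutions from 100 µM for 72 h. Cell number was read by CyQUANT DNA stain against vehicle (100%). IC50s came from log(inhibitor)–response fits, ≥6 experiments, and chloroquine IC50 was divided by test IC50.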

HepG2 [9] = experiment: Inhibition of autophagy in human HepG2 cells assessed as increase in GFP/RFP/LC3 chimera protein levels at 30 uM incubated for 4 hrs by fluorescent microscopy; format: functional, cell-based
Outline: (§4)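 Cells transduced with LC3 fused to acid-sensitive GFP and acid-insensitive RFP. Compound or DMSO vehicle added 48 h post-transduction. After 4 h, GFP and RFP fluorescent dots counted by fluorescence microscopy.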

HepG2 [10] = experiment: Potency index, ratio of IC50 for chloroquine to IC50 for test compound against human HepG2 cells assessed as reduction in cell number incubated for 72 hrs; format: functional; outline: as §3
[11] = molecular target: T1, Nuclear receptor subfamily 1 group D member 2 (Homo sapiens); experiment: Inhibition of REV-ERBbeta in human SKBR3 cells assessed as […] at 10 uM incubated for 16 hrs by immunoblot method; format: cell-based; conditions: SK-BR-3
MCF7 = experiment: Cytotoxicity against human MCF7 cells assessed as reduction in cell number incubated for 72 hrs; format: functional, cell-based; conditions: MCF7, 72 h
Outline: (§5)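 Grown in high-glucose DMEM with 4 mM L-glutamine, 10% FBS and 0.5 mM sodium pyruvate. Seeded at 2000 cells/well overnight, then treated 72 h with seven 3-fold dilutions from 100 µM. Cell number by CyQUANT, % of vehicle. IC50 by log(inhibitor)–response fit, mean ± SEM, n ≥ 6.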

SK-BR-3 = experiment: Inhibition of autophagy in human SKBR3 cells assessed as increase in GFP/RFP/LC3 chimera protein levels at 30 uM incubated for 4 hrs by fluorescent microscopy; format: functional, cell-based; outline: as §4
LNCaP [12] = experiment: Inhibition of autophagy in human LNCAP cells assessed as increase in GFP/RFP/LC3 chimera protein levels at 30 uM incubated for 4 hrs by fluorescent microscopy; format: functional, cell-based; outline: as §4
[13] = Cytotoxicity against human SKBR3 cells assessed as reduction in cell number incubated for 72 hrs; format: functional, cell-based; conditions: SK-BR-3, 72 h
Outline: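 McCoy's medium plus 10% FBS; 2000 cells/well, overnight attachment, 72 h treatment with seven 3-fold dilutions from 100 µM (900 µM top for the reference autophagy inhibitor). CyQUANT cell number as % of vehicle. IC50 by log(inhibitor)–response fitting, mean ± SEM of ≥6 experiments.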

[14] = molecular target: T1, Nuclear receptor subfamily 1 group D member 2 (Homo sapiens); experiment: Inhibition of REV-ERBbeta in human HepG2 cells assessed as […] at 10 uM incubated for 16 hrs by immunoblot method; format: cell-based
LNCaP [15] = experiment: Cytotoxicity against human LNCAP cells assessed as reduction in cell number incubated for 72 hrs; format: functional, cell-based
Outline: (§6)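 RPMI-1640 with 4 mM L-glutamine and 10% FBS for culture. 2000 cells/well seeded overnight, then 72 h exposure to seven 3-fold dilutions (top 100 µM; top 900 µM for the reference autophagy inhibitor in MDA-MB-361). Cell number by CyQUANT relative to vehicle. IC50 from concentration–response curves, mean ± SEM, n ≥ 6.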

HepG2 [16] = experiment: Cytotoxicity against human HepG2 cells assessed as reduction in cell number incubated for 72 hrs; format: functional, cell-based; conditions: HepG2, 72 h; outline: as §5
MDA-MB-361 = experiment: Cytotoxicity against human MDA-MB-361 cells assessed as reduction in cell number incubated for 72 hrs; format: functional, cell-based; conditions: MDA-MB-361, 72 h; outline: as §6
[17] = molecular target: T1, Nuclear receptor subfamily 1 group D member 2 (Homo sapiens); experiment: Inhibition of REV-ERBbeta in human LNCAP cells assessed as […] at 10 uM incubated for 16 hrs by immunoblot method; format: cell-based

| SMILES | pIC50 (BT-474 [1]) | pIC50 (HMEC) | further results |
| --- | --- | --- | --- |
| CN1CCN(Cc2cc(CNC3(c4ccccc4F)CCC3)ccc2O)CC1 | < 4.00 |  |  |
| CN1CCN(Cc2cc(CN(C)C3(c4ccccc4F)CCCC3)ccc2O)CC1 | < 4.00 |  |  |
| CN1CCN(Cc2cccc(CNC3(c4ccccc4F)CCCC3)c2)CC1 | 4.47 | < 4.00 |  |
| CCN1CCN(Cc2cc(CNC3(c4ccccc4F)CCCC3)ccc2O)CC1 | 4.41 | < 4.00 |  |
| Oc1ccc(CNC2(c3ccccc3F)CCCC2)cc1CN1CCCCC1 | 4.45 | < 4.00 |  |
| CN1CCN(Cc2cc(CNC(C)(C)c3ccccc3F)ccc2O)CC1 | < 4.00 |  |  |
| CC(C)N1CCN(Cc2cc(CNC3(c4ccccc4F)CCCC3)ccc2O)CC1 | 4.48 | < 4.00 |  |
| CN1CCN(Cc2cc(CNC3(c4ccccc4)CCCC3)ccc2O)CC1 | 4.56 | < 4.00 |  |
| Oc1ccc(CNC2(c3ccccc3F)CCCC2)cc1CN1CCOCC1 | < 4.00 |  |  |
| Oc1ccc(CNC2(c3ccccc3F)CCCC2)cc1CN1CCN(c2ccccc2)CC1 | 4.42 | < 4.00 |  |
| CC(NCc1ccc(O)c(CN2CCN(C)CC2)c1)c1ccccc1F (stereo not given) | < 4.00 |  |  |
| CN1CCN(Cc2ccccc2CNC2(c3ccccc3F)CCCC2)CC1 | < 4.00 |  |  |
| CN1CCN(Cc2cc(CNCc3ccccc3F)ccc2O)CC1 | < 4.00 |  |  |
| COc1ccc(CNC2(c3ccccc3F)CCCC2)cc1CN1CCN(C)CC1 | < 4.00 |  |  |
| CN1CCN(Cc2cc(CNC3(c4ccccc4F)CCCCC3)ccc2O)CC1 | 4.51 | < 4.00 |  |
| COc1cccc(C2(NCc3ccc(O)c(CN4CCN(C)CC4)c3)CCCC2)c1 | 4.93 | 4.88 |  |
| CN1CCN(Cc2ccc(CNC3(c4ccccc4F)CCCC3)cc2)CC1 | < 4.00 |  |  |
| CN1CCC(Cc2cccc(CNC3(c4ccccc4F)CCCC3)c2)CC1 | 4.81 | < 4.00 | inhibition (BT-474 [2]): Active; Activity [3]: Non-toxic; pIC50 (BT-474 [4]): 5.00; inhibition [5]: Active; inhibition [6]: Active |
| CN1CCN(Cc2cc(CNC3(c4cccc(F)c4)CCCC3)ccc2O)CC1 | 4.85 | < 4.00 |  |
| CN1CCN(Cc2cc(CNC3(c4ccccc4F)CCCC3)ccc2O)CC1 | 4.52 | < 4.00 | inhibition (BT-474 [2]): Active; Activity [3]: Non-toxic; pIC50 (BT-474 [4]): 5.00; pIC50 [7]: 4.76; inhibition [6]: Active |
| Oc1ccc(CNC2(c3ccccc3F)CCCC2)cc1CN1CCN(Cc2ccccc2)CC1 | 4.46 | < 4.00 |  |
| CCN(CC)Cc1cc(CNC2(c3ccccc3F)CCCC2)ccc1O | < 4.00 |  |  |
| CN1CCN(Cc2cc(CNC3(c4ccc(F)cc4)CCCC3)ccc2O)CC1 | 5.03 | < 4.00 | inhibition (BT-474 [2]): Active; Activity [3]: Non-toxic; pIC50 (BT-474 [4]): 5.00; inhibition [5]: Active; inhibition [6]: Active |
| COc1ccccc1C1(NCc2ccc(O)c(CN3CCN(C)CC3)c2)CCCC1 | 4.51 | 4.76 |  |
| CN1CCN(Cc2cc(C(=O)NC3(c4ccccc4F)CCCC3)ccc2O)CC1 | < 4.00 |  |  |
| Fc1ccccc1C1(NCc2cccc(CN3CCCCC3)c2)CCCC1 | 4.40 | < 4.00 |  |
| CC(=O)N1CCN(Cc2cc(CNC3(c4ccccc4F)CCCC3)ccc2O)CC1 | < 4.00 |  |  |
| CN1CCC(Cc2cccc(CNC3(c4ccc(F)cc4)CCCC3)c2)CC1 | 5.68 | < 4.00 | Ratio IC50 (LNCaP [8]): 4; inhibition (HepG2 [9]): Active; inhibition (BT-474 [2]): Active; Ratio IC50 (HepG2 [10]): 10; inhibition [11]: Active; Activity [3]: Non-toxic; pIC50 (MCF7): 5.66; inhibition (SK-BR-3): Active; pIC50 (BT-474 [4]): 5.00; inhibition (LNCaP [12]): Active; pIC50 [13]: 4.80; inhibition [14]: Active; pIC50 (LNCaP [15]): 5.06; pIC50 (HepG2 [16]): 5.56; pIC50 [7]: 5.87; inhibition [6]: Active; pIC50 (MDA-MB-361): 4.51; inhibition [17]: Active |
| CC1CCC(Cc2cccc(CNC3(c4ccccc4F)CCCC3)c2)CC1 (mixture of isomers) | < 4.00 |  |  |
| Oc1ccc(CNC2(c3ccccc3F)CCCC2)cc1CN1CCNCC1 | 4.50 | < 4.00 |  |
